Legend:
[1] = Partition coefficient (logP); format: physicochemical; conditions: octanol/water
Cavia porcellus [2] = organism: Cavia porcellus; assay: Tested in vitro for bronchodilatory activity by spontaneous tone inhibition in guinea pig tracheal strips; format: functional; conditions: Trachea
[3] = test system: Thromboxane-A synthase (Oryctolagus cuniculus); assay: Tested for inhibition of thromboxane A2 (TXA2) production in rabbit by in vitro assay at 1 uM
Cavia porcellus [4] = assay: In vivo inhibitory effect on airway constriction induced by histamine 2-5 micro g/kg iv at 1 min after 10 mg/kg intravenous dose in anesthetized guinea pigs; format: functional
Method in brief: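 Male Dunkin-Hartley guinea pigs, anesthetized with pentobarbital 35 mg/kg ip, cannulated at jugular vein and trachea, ventilated at 10 mL/kg and 60 strokes/min. Insufflation pressure recorded continuously by transducer. Histamine given iv every 10 min until the constriction was reproducible. Compound 10 mg/kg iv given 1 min before the next challenge. Result is mean % inhibition against control response, from ≥3 experiments.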

[5] = target: T1, Thromboxane-A synthase (Rattus norvegicus) (UniProt P49430); assay: Tested for inhibition of thromboxane A2 (TXA2) production in rat serum by ex vivo assay after peroral dose of 30 mg/kg; format: functional, organism-based; set-up: dose 30 mg/kg
T1 sequence (whole entry): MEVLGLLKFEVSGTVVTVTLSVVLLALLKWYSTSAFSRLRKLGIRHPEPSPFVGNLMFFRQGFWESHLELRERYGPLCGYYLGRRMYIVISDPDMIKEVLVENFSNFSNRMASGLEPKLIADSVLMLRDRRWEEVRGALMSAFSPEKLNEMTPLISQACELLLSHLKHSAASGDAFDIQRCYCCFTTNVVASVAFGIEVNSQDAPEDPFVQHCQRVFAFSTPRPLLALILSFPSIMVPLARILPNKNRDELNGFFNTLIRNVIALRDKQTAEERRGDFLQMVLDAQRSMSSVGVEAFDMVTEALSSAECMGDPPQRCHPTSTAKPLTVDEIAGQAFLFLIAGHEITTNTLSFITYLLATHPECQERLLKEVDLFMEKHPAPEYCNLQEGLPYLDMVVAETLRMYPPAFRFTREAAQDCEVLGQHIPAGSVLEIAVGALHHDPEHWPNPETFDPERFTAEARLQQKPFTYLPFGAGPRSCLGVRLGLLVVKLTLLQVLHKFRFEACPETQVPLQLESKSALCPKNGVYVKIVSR
Method in brief: (§1)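 Male SD rats (240–260 g), fasted 20 h, dosed orally in 0.5% carboxymethylcellulose or given vehicle. After 1 h under ether, 2 mL cardiac blood was drawn and clotted 90 min at 37 °C. Serum was EtOH-deproteinized and stored at -20 °C. TXB₂ measured by radioimmunoassay. % inhibition calculated against each vehicle control group.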

Rattus norvegicus = assay: Tested for inhibition of TXA2 production in rat serum by ex vivo assay after peroral dose of 3 mg/kg; format: functional; conditions: route oral; method in brief: as §1

Structure (SMILES) | logP [1] | IC50 (Cavia porcellus [2]) | inhibition [3] | inhibition in vivo at 10 mg/kg (Cavia porcellus [4]) | inhibition [5] | inhibition in vivo at 3 mg/kg (Rattus norvegicus)
COc1ccc(-c2nn(CCn3ccnc3)c(=O)c3ccccc23)s1 | 1.94 | 4.27 µM | 88% | – | – | –
O=c1c2ccccc2c(-c2cccc(C(F)(F)F)c2)nn1CCn1ccnc1 | – | 1 µM | 49% | 42% | 37% | –
CCOC(=O)c1ccccc1-c1nn(CCn2ccnc2)c(=O)c2ccccc12 | – | 60.3 µM | 64% | 60% | – | –
CCOC(=O)c1ccc(-c2nn(CCn3ccnc3)c(=O)c3ccccc23)cc1 | – | 10 µM | 60% | 92% | – | –
O=c1c2ccccc2c(-c2ccc(Cl)s2)nn1CCn1ccnc1 | – | 1.45 µM | 47% | 96% | 15% | –
O=c1c2ccccc2c(-c2ccc(C(F)(F)F)cc2)nn1CCn1ccnc1 | – | 11.2 µM | 40% | – | – | –
O=c1c2ccccc2c(-c2cccnc2)nn1CCn1ccnc1 | 0.66 | 26.9 µM | – | 97% | 90% | 63%
O=C(O)c1ccc(-c2nn(CCn3ccnc3)c(=O)c3ccccc23)cc1 | – | 64.6 µM | 24% | 21% | – | –
O=c1c2ccccc2c(C2CCCC2)nn1CCn1ccnc1 | 2.63 | 5.89 µM | 38% | 98% | – | –
CCc1ccc(-c2nn(CCn3ccnc3)c(=O)c3ccccc23)cc1 | 3.17 | 7.76 µM | 79% | 8% | 55% | –
Cn1c(=O)c2[nH]cnc2n(C)c1=O [AMINOPHYLLINE] | – | 46.8 µM | – | 86% | 0% | –
CCOC(=O)c1ccc(-c2nn(CCn3ccnc3)c(=O)c3ccccc23)s1 | – | 13.2 µM | 62% | 92% | – | –
O=c1c2ccccc2c(C2CCCCC2)nn1CCn1ccnc1 | 3.19 | 0.676 µM | 32% | 71% | 28% | –
O=C(O)c1ccc(-c2nn(CCn3ccnc3)c(=O)c3ccccc23)s1 | – | 34.7 µM | – | 5% | – | –
CC(C)Cc1nn(CCn2ccnc2)c(=O)c2ccccc12 | 2 | 12 µM | 14% | – | 21% | –
Cc1ccc(-c2nn(CCn3ccnc3)c(=O)c3ccccc23)s1 | – | 6.61 µM | 53% | 26% | 0% | –
Cc1ccc(-c2nn(CCn3ccnc3)c(=O)c3ccccc23)cc1 | – | 5.13 µM | 76% | 94% | 0% | –
CC(C)c1ccc(-c2nn(CCn3ccnc3)c(=O)c3ccccc23)cc1 | – | 5.37 µM | 64% | 68% | 52% | –
O=c1c2ccccc2c(-c2ccccn2)nn1CCn1ccnc1 | 0.87 | 42.7 µM | 20% | 30% | 41% | –
O=c1c2ccccc2c(-c2cccs2)nn1CCn1ccnc1 | 1.99 | 3.55 µM | 22% | 84% | 47% | –
O=C(O)/C=C/c1ccc(Cn2ccnc2)cc1 [OZAGREL] | – | > 1000 µM | – | 0% | – | –
COc1ccc(-c2nn(CCn3ccnc3)c(=O)c3ccccc23)cc1OC | – | 6.46 µM | 27% | 90% | 32% | –
O=c1c2ccccc2c(-c2ccc(F)cc2)nn1CCn1ccnc1 | – | 15.8 µM | 33% | 100% | 46% | –

Structure (SMILES) | logP [1] | IC50 (Cavia porcellus [2]) | inhibition [3] | inhibition in vivo at 10 mg/kg (Cavia porcellus [4]) | inhibition [5] | inhibition in vivo at 3 mg/kg (Rattus norvegicus)
O=c1c2ccccc2c(Cc2cccs2)nn1CCn1ccnc1 | – | 7.59 µM | 29% | 100% | 35% | –
O=c1c2ccccc2c(-c2ccc(Cl)cc2)nn1CCn1ccnc1 | – | 2.04 µM | 63% | 71% | 40% | –
CC(=O)c1ccc(-c2nn(CCn3ccnc3)c(=O)c3ccccc23)s1 | 1.51 | 15.1 µM | 80% | 94% | 5% | –
O=c1c2ccccc2c(-c2ccccc2)nn1CCn1ccnc1 | 2.14 | 1.32 µM | 41% | 88% | 0% | –
O=c1c2ccccc2c(Cc2ccccc2)nn1CCn1ccnc1 | – | 10.7 µM | 45% | 98% | -5% | –
CCOC(=O)c1cccc(-c2nn(CCn3ccnc3)c(=O)c3ccccc23)c1 | – | 2.34 µM | 55% | 90% | 0% | –
CCOc1ccc(-c2nn(CCn3ccnc3)c(=O)c3ccccc23)cc1 | – | 5.62 µM | 54% | 87% | 68% | –
CCc1ccc(-c2nn(CCn3ccnc3)c(=O)c3ccccc23)s1 | 3.02 | 1.78 µM | 67% | 96% | 52% | –
COc1ccc(-c2nn(CCn3ccnc3)c(=O)c3ccccc23)cc1 | 2.06 | 25.1 µM | 74% | 0% | 50% | –
CSc1ccc(-c2nn(CCn3ccnc3)c(=O)c3ccccc23)cc1 | 2.7 | 4.47 µM | 83% | 73% | 67% | –
O=c1c2ccccc2c(Cc2ccc(Cl)cc2)nn1CCn1ccnc1 | – | 5.62 µM | 49% | 100% | 40% | –
COc1ccc(-c2nn(CCn3ccnc3)c(=O)c3ccccc23)cc1F | – | 3.89 µM | 63% | 54% | 60% | –
O=c1c2ccccc2c(-c2ccccc2)nn1CCCCCn1ccnc1 | – | 23.4 µM | 69% | – | – | –
O=c1c2ccccc2c(-c2ccccc2)nn1CCCCCCCCn1ccnc1 | – | 8.13 µM | 63% | – | – | –
O=C(O)c1cccc(-c2nn(CCn3ccnc3)c(=O)c3ccccc23)c1 | – | > 100 µM | 10% | 33% | – | –
O=c1c2ccccc2c(-c2ccncc2)nn1CCn1ccnc1 | 0.66 | 24 µM | 27% | 100% | 47% | –
O=c1c2ccccc2c(-c2ccco2)nn1CCn1ccnc1 | 1.52 | 42.7 µM | 27% | – | – | –
O=c1c2ccccc2c(-c2ccccc2)nn1CCCCn1ccnc1 | – | 17.4 µM | 65% | – | – | –
CCc1ccsc1-c1nn(CCn2ccnc2)c(=O)c2ccccc12 | – | 18.6 µM | 68% | 84% | 46% | –
O=C(O)c1ccccc1-c1nn(CCn2ccnc2)c(=O)c2ccccc12 | – | 49 µM | 14% | 94% | – | –
O=c1c2ccccc2c(-c2ccccc2)nn1CCCn1ccnc1 | – | 11 µM | 57% | – | – | –
O=c1c2ccccc2c(-c2ccccc2)nn1CCCCCCn1ccnc1 | – | 9.77 µM | 79% | – | – | –
Cc1nn(CCn2ccnc2)c(=O)c2ccccc12 | 0.538 | > 100 µM | 10% | – | – | –

From ChEMBL document CHEMBL1126556, “Novel antiasthmatic agents with dual activities of thromboxane A2 synthetase inhibition and bronchodilation. 1. 2-[2-(1-Imidazolyl)alkyl]-1(2H)-phthalazinones” (J Med Chem, 1993)
